ChEMBL document CHEMBL1275251, “Mutant selection window and characterization of allelic diversity for ciprofloxacin-resistant mutants of Rhodococcus equi” (Antimicrob Agents Chemother, 2010)
≈ marks a conversion by molar mass, not a printed value. Calls of active or inactive are those of the source. No cut-off for these calls is given here.

Tests used:
Prescottella equi [1] = assay: Antibacterial activity against Rhodococcus equi W5234 harboring GyrA Ser83Arg mutation selected on 16 ug/ml of compound treated culture by broth microdilution method; type: functional; conditions: Rhodococcus (subgen. Prescottella) equi
Method in brief: (§1)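 Mutants were selected by plating at least 1 × 10^10 cells, grown 48 h at 35°C in brain heart infusion broth, on ciprofloxacin-containing Columbia blood agar base for 4 days at 35°C. Each was confirmed by two passages at the selecting concentration and one drug-free passage. MIC was then read by broth microdilution in cation-supplemented Mueller-Hinton broth per CLSI M24-A. Each experiment was done twice.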

Prescottella equi [2] = assay: Antibacterial activity against Rhodococcus equi ATCC 6939T harboring GyrA Ser83Arg mutation selected on 12 ug/ml of compound treated culture by broth microdilution method; type: functional; conditions: Rhodococcus (subgen. Prescottella) equi; method in brief: as §1
Prescottella equi [3] = assay: Antibacterial activity against Rhodococcus equi W5234 harboring GyrA Ser83Arg mutation selected on 2 ug/ml of compound treated culture by broth microdilution method; type: functional; conditions: Rhodococcus (subgen. Prescottella) equi; method in brief: as §1
Prescottella equi [4] = assay: Antibacterial activity against Rhodococcus equi ATCC 6939T harboring GyrA Ser83Ile mutation selected on 12 ug/ml of compound treated culture by broth microdilution method; type: functional; conditions: Rhodococcus (subgen. Prescottella) equi; method in brief: as §1
Prescottella equi [5] = assay: Antibacterial activity against Rhodococcus equi ATCC 6939T harboring GyrA Ser83Ile mutation selected on 8 ug/ml of compound treated culture by broth microdilution method; type: functional; conditions: Rhodococcus (subgen. Prescottella) equi; method in brief: as §1
Prescottella equi [6] = assay: Antibacterial activity against Rhodococcus equi W5234 selected on 8 ug/ml of compound treated culture by broth microdilution method; type: functional; conditions: Rhodococcus (subgen. Prescottella) equi; method in brief: as §1
Prescottella equi [7] = assay: Antibacterial activity against Rhodococcus equi ATCC 6939T harboring GyrA Ser83Arg mutation selected on 6 ug/ml of compound treated culture by broth microdilution method; type: functional, organism-based; method in brief: as §1
Prescottella equi [8] = assay: Antibacterial activity against Rhodococcus equi ATCC 6939T harboring GyrA Asp87Asn mutation selected on 4 ug/ml of compound treated culture by broth microdilution method; type: functional, organism-based; method in brief: as §1
Prescottella equi [9] = assay: Antibacterial activity against Rhodococcus equi W5234 harboring GyrA Asp87Gly mutation selected on 4 ug/ml of compound treated culture by broth microdilution method; type: functional, organism-based; method in brief: as §1
Prescottella equi [10] = assay: Antibacterial activity against Rhodococcus equi ATCC 6939T selected on 4 ug/ml of compound treated culture by broth microdilution method; type: functional; conditions: Rhodococcus (subgen. Prescottella) equi; method in brief: as §1
Prescottella equi [11] = assay: Antibacterial activity against Rhodococcus equi W5234 harboring GyrA Ser83Ile mutation selected on 16 ug/ml of compound treated culture by broth microdilution method; type: functional, organism-based; method in brief: as §1
Prescottella equi [12] = assay: Antibacterial activity against Rhodococcus equi ATCC 6939T harboring GyrA Ser83Ile mutation selected on 16 ug/ml of compound treated culture by broth microdilution method; type: functional; conditions: Rhodococcus (subgen. Prescottella) equi; method in brief: as §1
Prescottella equi [13] = assay: Antibacterial activity against Rhodococcus equi ATCC 6939T harboring GyrA Ser83Ile mutation selected on 4 ug/ml of compound treated culture by broth microdilution method; type: functional, organism-based; method in brief: as §1
Prescottella equi [14] = assay: Antibacterial activity against Rhodococcus equi ATCC 6939T harboring GyrA Asp87Tyr mutation selected on 4 ug/ml of compound treated culture by broth microdilution method; type: functional, organism-based; method in brief: as §1
Prescottella equi [15] = assay: Antibacterial activity against Rhodococcus equi ATCC 6939T selected on 2 ug/ml of compound treated culture by broth microdilution method; type: functional; conditions: Rhodococcus (subgen. Prescottella) equi; method in brief: as §1
Prescottella equi [16] = assay: Antibacterial activity against Rhodococcus equi W5234 harboring GyrA Asp87Gly mutation selected on 8 ug/ml of compound treated culture by broth microdilution method; type: functional, organism-based; method in brief: as §1
Prescottella equi [17] = assay: Antibacterial activity against Rhodococcus equi W5234 isolated from HIV-positive patient; type: functional; conditions: Rhodococcus (subgen. Prescottella) equi
Method in brief: (§2)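 Cells grown 48 h at 35°C with shaking in brain heart infusion broth, then resuspended. MIC by broth microdilution in cation-supplemented Mueller-Hinton broth per CLSI M24-A. For MIC99 and MPC, ≥1 × 10^10 cells were plated on Columbia blood agar base containing a range of ciprofloxacin concentrations and incubated 4 days at 35°C. Resistant-colony fraction relative to CFU on drug-free plates was plotted against concentration. Run twice.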

Prescottella equi [18] = assay: Antibacterial activity against Rhodococcus equi W5234 harboring GyrA Ser83Arg mutation selected on 6 ug/ml of compound treated culture by broth microdilution method; type: functional; conditions: Rhodococcus (subgen. Prescottella) equi; method in brief: as §1
Prescottella equi [19] = assay: Antibacterial activity against Rhodococcus equi ATCC 6939T harboring GyrA Ser83Arg mutation selected on 2 ug/ml of compound treated culture by broth microdilution method; type: functional, organism-based; method in brief: as §1
Prescottella equi [20] = assay: Antibacterial activity against Rhodococcus equi W5234 selected on 4 ug/ml of compound treated culture by broth microdilution method; type: functional; conditions: Rhodococcus (subgen. Prescottella) equi; method in brief: as §1
Prescottella equi [21] = assay: Antibacterial activity against Rhodococcus equi ATCC 6939T isolated from lung abscess of horse; type: functional; conditions: Rhodococcus (subgen. Prescottella) equi; method in brief: as §2
Prescottella equi [22] = assay: Antibacterial activity against Rhodococcus equi W5234 harboring GyrA Gly81Cys mutation selected on 4 ug/ml of compound treated culture by broth microdilution method; type: functional, organism-based; method in brief: as §1
Prescottella equi [23] = assay: Antibacterial activity against Rhodococcus equi ATCC 6939T selected on 1 ug/ml of compound treated culture by broth microdilution method; type: functional; conditions: Rhodococcus (subgen. Prescottella) equi; method in brief: as §1
Prescottella equi [24] = assay: Antibacterial activity against Rhodococcus equi W5234 harboring GyrA Asp87Tyr mutation selected on 4 ug/ml of compound treated culture by broth microdilution method; type: functional; conditions: Rhodococcus (subgen. Prescottella) equi; method in brief: as §1
Prescottella equi [25] = assay: Antibacterial activity against Rhodococcus equi ATCC 6939T harboring GyrA Ser83Arg mutation selected on 4 ug/ml of compound treated culture by broth microdilution method; type: functional, organism-based; method in brief: as §1

Q: With O=C(O)c1cn(C2CC2)c2cc(N3CCNCC3)c(F)cc2c1=O [CIPROFLOXACIN] as the compound, how does the MIC (Prescottella equi [1]) read?
A: 64 µg/mL (≈ 193 µM)

Q: And the MIC (Prescottella equi [2])?
A: 128 µg/mL (≈ 386 µM)

Q: What about the MIC (Prescottella equi [3]) of the same compound?
A: 8 µg/mL (≈ 24.1 µM)

Q: And the MIC (Prescottella equi [4])?
A: 128 µg/mL (≈ 386 µM)

Q: And the MIC (Prescottella equi [5])?
A: 32 µg/mL (≈ 96.6 µM)

Q: And the MIC (Prescottella equi [6])?
A: 16 µg/mL (≈ 48.3 µM)

Q: And the MIC (Prescottella equi [7])?
A: inactive

Q: What about the MIC (Prescottella equi [8]) of the same compound?
A: inactive

Q: And the MIC (Prescottella equi [9])?
A: inactive

Q: What about the MIC (Prescottella equi [10]) of the same compound?
A: 4 µg/mL (≈ 12.1 µM)

Q: And the MIC (Prescottella equi [11])?
A: inactive

Q: What about the MIC (Prescottella equi [12]) of the same compound?
A: 64 µg/mL (≈ 193 µM)

Q: What about the MIC (Prescottella equi [13]) of the same compound?
A: inactive

Q: What about the MIC (Prescottella equi [14]) of the same compound?
A: inactive

Q: And the MIC (Prescottella equi [15])?
A: 2 µg/mL (≈ 6.04 µM)

Q: And the MIC (Prescottella equi [16])?
A: inactive

Q: And the MIC (Prescottella equi [17])?
A: 0.5 µg/mL (≈ 1.51 µM)

Q: What about the MIC (Prescottella equi [18]) of the same compound?
A: 32 µg/mL (≈ 96.6 µM)

Q: What about the MIC (Prescottella equi [19]) of the same compound?
A: inactive

Q: What about the MIC (Prescottella equi [20]) of the same compound?
A: 8 µg/mL (≈ 24.1 µM)

Q: What about the MIC99 (Prescottella equi [21]) of the same compound?
A: 0.42 µg/mL (≈ 1.27 µM)

Q: And the MIC (Prescottella equi [22])?
A: inactive

Q: And the MIC (Prescottella equi [23])?
A: 1 µg/mL (≈ 3.02 µM)

Q: And the MIC (Prescottella equi [24])?
A: 8 µg/mL (≈ 24.1 µM)

Q: And the MIC (Prescottella equi [25])?
A: inactive
